PGC1a acetyl inh: modulators of PGC1a acetylation; U2OS PGC1a acetylation, AlphaScreen anti-acetyl-lysine; with virally co-expressed GCN5 acetyltransferase; inhibition, % at 15.6 µM; 0.17% of 350,000 active; AID 651687;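 active = every replicate shows inhibition of at least 40%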;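 also: 0% = neutral control wells and 100% = positive control wells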
HIV Env fusion: blocks HIV Env-driven cell-cell fusion; HeLa-JRFL Env/CEM21 cell fusion, luciferase; inhibition, % at 12.3 µM; 1.1% of 360,000 active; AID 651610;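 active = mean replicate inhibition score of at least 50 and every replicate individually at or above 50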;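 also: 0% = plate neutral controls and 100% = maraviroc near 300 nM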
FN deposit inh: fibronectin deposition inhibition. AH1F fibroblasts, Alexa488-fibronectin deposition fluorescence, overnight. inhibition, % at 12.6 µM. 0.086% of 350,000 active. AID 743247;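 active = mean inhibition across replicates of 30% or more, regardless of how many single replicates reach that level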;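 also: positive control wells lacked labelled fibronectin entirely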
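material = AH1F fibroblast monolayer depositing Alexa488-labelled fibronectin into matrix | amount = 10000 AH1F cells/well | buffer or medium = DMEM plus 2% serum, read in PBS | incubation = 1 h cell adhesion before compound, then overnight fibronectin incubation | detection = fluorescence at 485 nm excitation, 525 nm emission | evaluation = percent inhibition as loss of matrix-bound fibronectin fluorescence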
PglD DTNB: inhibitors of Campylobacter jejuni PglD acetyltransferase; purified PglD enzyme, DTNB colorimetric CoA detection; inhibition, % at 12.5 µM; 0.098% of 360,000 active; in the data active = inhibition above about 16%, passing the limit was not always enough
DENV2 CPE: protects cells from dengue virus 2 cytopathic effect; DENV2-infected cells, cytopathic effect rescue, plate reader; CPE inhibition, % at 9.99 µM; 1.7% of 350,000 active; in the data active = CPE inhibition above about 20%, passing the limit was not always enough; tested in BHK-21 cells;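 also: 0% = median of neutral control wells and 100% = median of positive control wells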
rRNA inh HTS: inhibitors of bacterial rRNA selective over humanized ribosomes | GFP signal change (wild-type ribosome), % (test concentration not listed) | E. coli WT GFP vs humanized-ribosome RFP mutants, fluorescence, 24 h; stronger effect = lower value; DMSO median 0, no signal -100 | 1.6% of 350,000 active | AID 720706;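 active = significant combined selectivity score with lowered wild-type GFP, culture density cut under 30%, mutant RFP and density less affected; inactive = any of these conditions unmet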
The depositor's hits bear a star; i = inactive; ? = inconclusive; · = no result shown; ! = a repeat was not active; [ ] = dose if it differs, or a comment. In the library only some 3.5% were active in any assay of this set; here they are far more common.

SMILES	PGC1a acetyl inh	HIV Env fusion	FN deposit inh	PglD DTNB	DENV2 CPE	rRNA inh HTS
Cc1noc(C)c1NC(=O)N[C@H]1CC[C@H](CCNC(=O)C2CCOCC2)O[C@H]1CO	9	-3[16.7 µM]	·	13	-3	6
Cc1ccc(Nc2nc(N)c([N+](=O)[O-])c(N3CCOCC3)n2)cc1	·	40	0	·	·	·
Cc1ccc(S(=O)(=O)Nc2ccccc2C(=O)NCc2cccnc2)cc1	91*	11	2	·	5	-9
Cc1ccc(S(=O)(=O)N(C)C[C@@H]2Oc3ccc(NC(=O)Nc4ccc5c(c4)OCO5)cc3C(=O)N([C@H](C)CO)C[C@@H]2C)cc1	-14	60*[16.7 µM]	·	-1	-3	-1
O=C1CNC[C@H]2[C@H](c3ccc(-c4ccccc4F)cc3)[C@@H](CO)N12	14	·	4	·	37*	3
O=C(C[C@@H]1C=C[C@H](NC(=O)C2CCOCC2)[C@H](CO)O1)Nc1ccccc1	1	·	·	·	3	0
C[C@H](CO)N1C[C@H](C)[C@@H](CN(C)C(=O)C2CC2)Oc2ncc(-c3ccc(C(=O)N(C)C)cc3)cc2C1=O	5	-8[16.7 µM]	2	5	·	2
C/C=C/c1ccc([C@H]2[C@@H](C#N)N(C(=O)NC3CCCCC3)[C@H]2CO)cc1	-17	20[16.7 µM]	-1	-1	7	2
C[C@@H]1CCCCO[C@H](CN(C)Cc2ccccc2)[C@H](C)CN([C@H](C)CO)C(=O)c2cc(NS(=O)(=O)c3ccc(F)cc3)ccc2O1	4	-19[16.7 µM]	-17	-1	13	3
CCN1C(=O)[C@H]2[C@H]3CN=C(SCC4CC4)N3[C@@](Cc3ccccc3)(C(=O)OC)[C@H]2C1=O	·	30	-11	-1	-9	-5
COc1ccc(CN2CCNC(=O)C2CC(=O)NCC2CCOCC2)c(C)c1C (centres undefined)	·	-8	-4	4	89*	-1
CCc1ccc(C(=O)CN2C(=O)NC3(CCOc4ccccc43)C2=O)s1 (centres undefined)	-5	11	12	0	2	·
C[C@H](CO)N1C[C@H](C)[C@H](CN(C)C(=O)C2CC2)OCc2cnnn2CCCC1=O	-2	·	-5	1	113*!	9
C[C@H](CO)N1C[C@H](C)[C@@H](CN(C)Cc2ccc(C(F)(F)F)cc2)Oc2c(NC(=O)Nc3ccc(F)cc3)cccc2C1=O	-21	·	·	-4	69*	-1
O=C(NCC[C@@H]1CC[C@@H](NC(=O)C2CCC2)[C@@H](CO)O1)c1cc(Cl)cc(Cl)c1	-3	12[16.7 µM]	7	1	-2	-1
CCN1[C@@H]2c3cccc(=O)n3C[C@@H]2[C@@H](CO)[C@@H]1C(=O)NC1Cc2ccccc2C1	·	·	·	4	17	0
CCCNC(=O)N(C)C[C@@H]1Oc2cc(-c3ccc(C)cc3)ccc2S(=O)(=O)N([C@@H](C)CO)C[C@H]1C	-3	-38[16.7 µM]	7	1	0	1
COc1cccc(C(=O)Nc2ccc3c(c2)C(=O)N(C)C[C@@H](OC)[C@H](C)CN(C(=O)C2CCC2)[C@H](C)CO3)c1	·	·	6	3	-2	-3
C[C@@H]1CN([C@@H](C)CO)C(=O)c2cc(NC(=O)CCC(F)(F)F)ccc2O[C@@H]1CN(C)Cc1ccc2c(c1)OCO2	5	8[16.7 µM]	7	2	29*	3
COC(=O)[C@]12C[C@H](CC(=O)NCCC(C)C)C(=O)N(CCC3=CCCCC3)C1=C[C@H](C(C)(C)C)O[C@@H]2C	·	59*	1	·	-6	2
O=S(=O)(c1ccccc1)c1nc(-c2ccco2)oc1Nc1ccccc1	·	16	4	·	-6	·
CCCNC(=O)[C@H]1[C@H](CO)[C@H]2Cn3c(cccc3=O)[C@@H]1N2C(=O)NCCC	·	·	·	1	12	3
Nc1nc(N)nc(-c2ccc(Oc3ccccc3)cc2)n1	-14	·	·	-2	-8	-34*
O=C(O)CN1C(=O)C=CC1=O	·	i	8	-6	1	6
CCOC(=O)C1=C[C@@H](CC)N(S(=O)(=O)c2ccc(C)cc2)[C@H]1c1cccc(Cl)c1	-12	14	5	-4	-4	-2
SMILES	PGC1a acetyl inh	HIV Env fusion	FN deposit inh	PglD DTNB	DENV2 CPE	rRNA inh HTS
CCc1cc2c(NCc3ccco3)ncnc2s1	-8	80*	-1	9	·	·
O=C(CN1C(=O)NC2(CCOc3ccccc32)C1=O)c1ccc(Cl)s1 (centres undefined)	·	0	-6	-2	5	-32*
Cc1cc(C)nc(NS(=O)(=O)c2ccc(NC(=O)Nc3ccccc3)cc2)n1	97*	-1	2	·	12	-7
CO[C@@H](CN(C)S(=O)(=O)c1cn(C)cn1)[C@@H](C)CN(C(=O)Nc1ccc(F)cc1)[C@@H](C)CO	10	·	-3	2	23*	-2
Cc1ccc(S(=O)(=O)Nc2cccc3c2O[C@@H](CN(C)S(=O)(=O)c2ccc(Cl)cc2)[C@@H](C)CN([C@@H](C)CO)C3=O)cc1	4	·	·	·	21*	-1
COC(=O)c1ccsc1NC(=O)C1COc2ccccc2O1 (centres undefined)	1	-12	8	3	10	-32*
COc1cccc(NC(=O)C2CCC(CNS(=O)(=O)c3cccs3)CC2)c1 (centres undefined)	0	1	2	·	0	-21*
COCC(=O)N1CC(=O)N2[C@H](CO)[C@H](c3ccc(C#CC4CCCC4)cc3)[C@H]2C1	·	·	-3	·	?	2
C[C@H]1CN([C@@H](C)CO)C(=O)c2cccc(NC(=O)c3cnccn3)c2O[C@H]1CN(C)C(=O)Nc1cccc2ccccc12	-5	-6[16.7 µM]	6	-5	8	-4
CCOc1ccc2[nH]c3ncccc3c(=O)c2c1	·	-10	0	·	30*	2
COc1ccc(C(=O)N(Cc2ccccc2)Cc2cc3cc4c(cc3[nH]c2=O)OCCO4)cc1	-13	59*	·	-6	·	·
Cc1nc(C(=O)NNC(=O)c2cccc(Cl)c2)c(C(F)(F)F)o1	2	3	-7	-5	0	-27*
CCOc1cc2c3c(c1)C(C)CC(C)(C)N3C(=O)C2=O (centres undefined)	-2	104*	-10	0	·	·
C[C@@H]1CN([C@H](C)CO)C(=O)c2cccc(NS(=O)(=O)c3ccc(Cl)cc3)c2O[C@@H]1CN(C)S(=O)(=O)c1cccs1	-7	-15[16.7 µM]	·	3	76*	-8
C[C@@H]1CCCCO[C@@H](CN(C)Cc2ccc(Cl)c(Cl)c2)[C@H](C)CN([C@H](C)CO)C(=O)c2cc(NS(=O)(=O)c3cn(C)cn3)ccc2O1	-9	3[16.7 µM]	·	1	-12	3
O=C(Nc1cc(F)ccc1F)N1CC(=O)N2[C@H](CO)[C@H](c3ccc(-c4cccnc4)cc3)[C@@H]2C1	3	·	·	·	30*	0
COC(=O)c1ccc2nc(NC(=O)C(C)(C)C)sc2c1	1	-47	3	·	3	-2
Cc1ccc(S(=O)(=O)N2CCN(S(C)(=O)=O)C2c2ccccc2)cc1 (centres undefined)	-25	·	·	0	·	·
